APP transl inh: APP translation inhibition. SH-SY5Y APP 5'UTR-luciferase reporter, luminescence. hit rate 0.82% among 190,000. AID 1285. inhibition, % at 2 µM;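 active means inhibition above a set limit, derived from the sample mean plus 3 SD, cut at about 45% in these data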
STAT1 activator: activators of IFN-gamma induced STAT1 signaling; NIH 3T3 STAT1-luciferase reporter, luminescence; 100% = IFN-gamma alone, no compound; activation (% of control), % at 5.5 µM; hit rate 2.6% among 200,000; AID 932;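 active means activation above the screen-wide mean activation plus 3 SD, cut at about 130% in these data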;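 further: raw ratio to IFN-gamma control signal so 100% means no change and 0% no light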
APP 5'UTR act: APP 5'UTR luciferase reporter activation. SH-SY5Y APP 5'UTR luciferase reporter, luminescence; zero percent = DMSO vehicle wells. hit rate 1% among 190,000. activation, % at 2 µM;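 active means activation above a set limit, based on mean plus 3 SD of controls, cut at about 140% in these data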
FLuc inh counter: counter-screen for luciferase assay inhibitors: firefly luciferase inhibition | ATPLite firefly luciferase biochemical luminescence, 10 min | AID 1006 | hit rate 1.5% among 200,000 | inhibition, % at 10 µM;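 active means inhibition above about 50% when tested at 10 µM, limit read from the data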
Target sequence (P08659 whole entry, looked up): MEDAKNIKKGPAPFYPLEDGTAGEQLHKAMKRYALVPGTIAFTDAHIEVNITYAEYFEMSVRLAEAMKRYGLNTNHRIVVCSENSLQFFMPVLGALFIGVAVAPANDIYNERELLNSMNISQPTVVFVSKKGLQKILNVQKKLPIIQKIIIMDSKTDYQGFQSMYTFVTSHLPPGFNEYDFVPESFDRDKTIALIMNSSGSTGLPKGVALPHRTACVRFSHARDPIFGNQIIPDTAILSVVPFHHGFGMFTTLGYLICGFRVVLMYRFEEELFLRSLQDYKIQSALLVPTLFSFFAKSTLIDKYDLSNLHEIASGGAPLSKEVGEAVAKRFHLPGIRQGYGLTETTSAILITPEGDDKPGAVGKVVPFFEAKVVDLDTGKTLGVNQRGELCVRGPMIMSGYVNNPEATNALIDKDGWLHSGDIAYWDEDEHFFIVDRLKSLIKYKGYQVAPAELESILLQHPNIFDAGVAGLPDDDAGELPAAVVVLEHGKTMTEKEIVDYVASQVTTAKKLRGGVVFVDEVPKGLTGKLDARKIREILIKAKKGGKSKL
FLuc act counter: affects firefly luciferase, flagging false hits in luciferase stimulation screens; ATPlite luciferase biochemical, luminescence, 10 min; 0 = ATP-free wells, 1 = DMSO control; activation factor at 10 µM; 200,000 tested, under 10 active; AID 1027;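 active means luciferase activation factor, scaled between plate controls, of at least 2 with compound at 10 µM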
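Assay system: Luciferase/luciferin detection reagent, cell-free biochemical luciferase assay / Read-out: luciferase activation / Benchmarks: No-ATP low control, compound-free enzyme-plus-ATP high control / Medium: PBS buffer for ATP / Detection: luminescence measurement of luciferase light output / Schedule: 10 min at ambient temperature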
NF-kB neuron act: NF-kB expression increase, human neuronal cells. NF-kB reporter expression; hits give high values. hit rate 1.6% among 190,000. fold change at 12.5 µM; in the data active means fold change above about 3.3
* marks the source's active call; other numbers are inactive results; . = not tested or not shown. The list is not random: actives were taken first. Their share in the collection is about 4.8%.

SMILES	APP transl inh	STAT1 activator	APP 5'UTR act	FLuc inh counter	FLuc act counter	NF-kB neuron act
O=C(/C=C/N1CCOCC1)c1coc2ccccc12	-49	136*	49	54*	0.5	2.4
COc1ccc(NC2=C(NCCO)C(=O)c3ccccc3C2=O)cc1	-32	101	32	6	0.9	4.3*
Oc1ccc(-c2cn3cc(C(F)(F)F)ccc3n2)cc1	-229	98	229*	95*	0.1	13*
COC(=O)c1c(C)nc(C)c(C(=O)OC)c1-c1ccc(OC)c(OC)c1	10	107	-10	-1	1	1.1
Cc1nn(-c2ccccc2)c(C)c1/C=N/NC(=O)c1cccs1	-50	140*	50	44	0.6	1.3
OCCC#Cc1ccc(CN2CCN(C3CCCCC3)C(CCO)C2)cc1 (configuration not stated)	-19	104	19	-2	1	1.1
O=C(Nc1ccc2oc(=O)ccc2c1)c1cc2ccccc2o1	-96	148*	96	28	0.7	2.4
Cc1ccc(NC(=O)/C(C#N)=C/c2ccsc2)c(C)c1	3	137*	-3	5	0.9	1.7
O=C(Nc1nnc(CCc2ccccc2)s1)c1cccs1	-6	119	6	-3	1	1.4
CCOC(=O)c1ccc(-c2c(C(=O)OCC)oc3cc(O)c(CC)cc3c2=O)o1	-14	98	14	-7	1.1	1.2
Cc1ccc(C(=O)NC(=S)Nc2cc(-c3nc4ccccc4s3)ccc2C)cc1	-120	115	120	4	1	4*
O=C1c2ccccc2-c2nnc(-c3ccc(O)cc3)cc21	-120	56	120	90*	0.1	2.4
COc1ccc(C(=O)/C(C#N)=N/Nc2ccc([N+](=O)[O-])cc2)cc1	92*	64	-92	0	1	0.59
CC1CC(=O)c2c(cc3c(-c4c(O)cc(O)c5c(O)c6c(cc45)OC(C)CC6=O)c(O)cc(O)c3c2O)O1 (configuration not stated)	50*	92	-50	-2	1	1.9
CCOC(=O)CSc1nnc(-c2ccc(Cl)cc2Cl)o1	-3	97	3	56*	0.4	2
Cc1ccc(C(=O)CSc2nnc(CNc3nc(-c4ccccc4)cs3)n2C)cc1	-13	109	13	-8	1.1	0.66
CCN(CC)CC(=O)NCc1cc(-c2ccc(OC)cc2)no1	-2	102	2	-6	1.1	0.95
Cn1c(=O)c(/C=C/c2ccc(F)cc2)nc2ccccc21	-38	120	38	30	0.7	1.9
O=C(Nc1ccc2c(c1)OCCO2)c1cc2ccccc2o1	-225	82	225*	92*	0.1	9.2*
COC(=O)c1cc(-c2ccc(OC)c(OC)c2)n[nH]1	13	99	-13	-3	1	0.81
Cc1cc(C(=O)CN2CCCC(C)C2)c(C)n1-c1ccc(F)cc1 (configuration not stated)	-18	143*	18	-2	1	0.91
Cc1cc(C(=O)COc2ccc3ccc(=O)oc3c2)c(C)n1C	12	103	-12	15	0.8	0.86
Cc1ccc2c(CSc3nc4nc(C)cc(C)n4n3)cc(=O)oc2c1	-14	89	14	-1	1	1
CNC(=O)c1nnsc1S(=O)c1ccc(Cl)cc1 (configuration not stated)	86*	89	-86	-4	1	1.2
Cc1ccsc1C(=O)NNC(=O)C1CCCCC1C(=O)O (configuration not stated)	-97	129*	97	-3	1	1.4
SMILES	APP transl inh	STAT1 activator	APP 5'UTR act	FLuc inh counter	FLuc act counter	NF-kB neuron act
Cc1cc(C)cc(NC(=O)N2CCN(S(C)(=O)=O)CC2)c1	12	107	-12	-6	1.1	1.1
O=C(NCCSc1ccccn1)c1ccc(Cl)cc1	-209	121	209*	22	0.8	6.1*
CC(Oc1ccccc1)C(=O)NC1=NCCS1 (configuration not stated)	-58	134*	58	7	0.9	.
O=C1C2C3CCC(C3)C2C(=O)N1c1ccc(OS(=O)(=O)c2ccccc2)cc1 (configuration not stated)	-106	137*	106	10	0.9	1.7
CCc1noc(C)c1C(=O)Nc1nnc(C2CCCCC2)s1	-3	103	3	-7	1.1	1.5
Cc1cc(Cl)ccc1OC(C)C(=O)N1CCCN(C(=O)C(C)Oc2ccc(Cl)cc2C)CC1 (configuration not stated)	19	102	-19	-7	1.1	0.44
COc1ccc(OCC(=O)NNC(=O)c2ccccn2)cc1	12	95	-12	-3	1	0.8
Cc1noc(C)c1S(=O)(=O)N1CCC(C(=O)NCCN2CCC(C)CC2)CC1	61*	99	-61	-4	1	0.93
CSc1ccc(/C=N/NC(=O)c2ccccc2Cl)cc1	-10	133*	10	9	0.9	.
Cc1ccc(NC2=CC(=O)C(=O)c3ccccc32)cc1	-30	120	30	31	0.7	2
O=c1nc2c(O)cccn2c2c1c(=O)[nH]c1ccccc12	-4	107	4	0	1	1.5
CCN(CC)C(=S)SCC(=O)c1ccc(F)cc1	-77	133*	77	2	1	2.1
CCNc1ccc(C(=O)OCC(=O)c2cc(C)n(Cc3ccc4c(c3)OCO4)c2C)cc1[N+](=O)[O-]	2	89	-2	0	1	1.1
CCN(CC)S(=O)(=O)c1ccc2oc(C(=O)NCc3ccc(F)cc3)c(C)c2c1	-4	95	4	-6	1.1	0.59
Cc1ccc(/C=N/NC(=O)c2cc(C3CC3)nc3ccccc23)o1	28	98	-28	-2	1	1
COc1cc(/C=C/c2nnc3c4ccccc4ncn23)cc(OC)c1OC	-2	89	2	0	1	0.33
Cc1ccc2cccnc2c1NC(=S)NC(=O)c1ccccc1	.	88	.	-1	1	0.7
CCOC(=O)c1c(C)[nH]c(C)c1C(=O)Cn1nnc(-c2ccccc2C)n1	2	102	-3	.	.	0.76
CCOc1ccc(NC(=O)CSc2nc(-c3cccs3)cc(C(F)(F)F)n2)c([N+](=O)[O-])c1	10	103	-10	-2	1	1.4
Cc1cccc(-n2ncc3c(N4CCCC4)ncnc32)c1	-138	108	138*	87*	0.1	4.8*
CCCCn1c(NC(C)=O)c(C#N)c2nc3ccccc3nc21	52*	99	-52	-2	1	0.88
O=C1c2cccc3cccc(c23)C(=O)N1CC1CCN(CC(O)COCc2ccc3c(c2)OCO3)CC1 (configuration not stated)	1	110	-1	-6	1.1	0.56

Assay outcomes from PubChem.
